Rpn11 inh = Rpn11 (human) deubiquitinase inhibition; inhibition, % at 20 µM; AID 588493; 360,000 tested, 0.59% active; O00487; human 26S proteasome, Ub4-pepOG fluorescence polarization; 20S core pre-blocked with epoxomicin;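 active = inhibition at 20 µM, scaled to each plate's controls, above about 33%, limit read from the data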
TPT1 inh = inhibitors of Candida albicans tRNA 2'-phosphotransferase TPT1; recombinant caTPT1, FP RNA substrate dephosphorylation; inhibition, % at 5 µM; 300,000 tested, 0.81% active; AID 1962;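 active = inhibition above the mean of all tested compounds plus 3 SD, set per screening campaign, cut at about 24% in these data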;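 also: plate controls were DMSO alone for no effect and ferristatin control at 100 nM for full effect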
HNF4A DNA FP = change in binding of human HNF4 alpha to DNA; P41235; HNF4a-FITC DNA binding, fluorescence polarization, 1 h; activity change, % at 10 µM; 360,000 tested, 0.3% active; in the data active = activity change above about 30%, passing the limit was not always enough
Target sequence (P41235 whole entry, looked up): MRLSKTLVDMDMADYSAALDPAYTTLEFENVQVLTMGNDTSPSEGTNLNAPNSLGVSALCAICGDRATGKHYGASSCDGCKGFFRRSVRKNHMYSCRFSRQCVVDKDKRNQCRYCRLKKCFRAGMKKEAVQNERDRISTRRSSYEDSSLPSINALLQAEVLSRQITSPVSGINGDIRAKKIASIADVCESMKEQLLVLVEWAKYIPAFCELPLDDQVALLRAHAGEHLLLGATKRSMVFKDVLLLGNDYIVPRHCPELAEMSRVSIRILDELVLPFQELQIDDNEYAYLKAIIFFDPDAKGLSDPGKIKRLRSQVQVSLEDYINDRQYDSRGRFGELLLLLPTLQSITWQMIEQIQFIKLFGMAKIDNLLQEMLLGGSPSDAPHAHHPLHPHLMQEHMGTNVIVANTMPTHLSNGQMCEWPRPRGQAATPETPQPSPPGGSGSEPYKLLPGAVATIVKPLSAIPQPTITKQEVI
SENP1 FRET inh = SENP1 (human) catalytic domain inhibition | Q9P0U3 | recombinant SENP1 catalytic domain, CyPet-SUMO1-YPet FRET cleavage | inhibition, % at 10 µM | 360,000 tested, 0.21% active;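 active = inhibition at least 30% at 10 µM, raw YFP signal under a set limit, fluorescence ratio 0.5 to 1.5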;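 also: 0% = enzyme with DMSO and 100% = no enzyme wells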
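Controls: no-enzyme wells low, DMSO-plus-enzyme wells high control. Test system: human recombinant His6-tagged SENP1 catalytic domain enzyme. Reagent: SFCypet-SUMO1-SFYpet FRET protein substrate, 25 nM final. Doses: one dose per compound, 10 µM, 0.5% DMSO. Detection: FRET, CFP and YFP emission. Timing: 50 min reaction at room temperature.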
CSN inh = blocks human CSN-mediated cullin deneddylation. AID 651999. inhibition, % at 12.5 µM. Purified CSN, SCF-Nedd8-OG deneddylation, fluorescence polarization. 360,000 tested, 0.38% active. Q92905;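 active = pattern-corrected inhibition above about 35%, with an unprinted fluorescence ratio check between 0.5 and 1.5, limit read from the data, passing the limit was not always enough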;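 also: 0% = enzyme with substrate and 100% = substrate without enzyme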
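Assay system: HEK293T-derived human Csn5 enzyme; quantity: 0.24 nM enzyme; medium: Tris/NaCl/DTT buffer, pH 7.5; also added: substrate SCFSkp2-Nedd8OG, 10 nM; doses: 12.5 µM compound; schedule: 90 min reaction at room temperature; signal: FP; read-out: % inhibition of substrate cleavage by Csn5; benchmarks: substrate-only high control, full reaction low control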
ATG4B inh = blocks human ATG4B protease cleavage of LC3 substrate. AID 504462. inhibition, % at 8.33 µM. Q9Y4P1. ATG4B cleavage of LC3-PLA2, NBD-HPC fluorescence, 1 h. 340,000 tested, 0.51% active
ATG4B conf = ATG4B (human) inhibition, single-dose confirmed | shares compounds with ATG4B inh | ATG4B protease fluorescent substrate cleavage assay | inhibition, % at 8.33 µM | 320 tested, 92% active; in the data active = inhibition above about 39%
PLA2 counter = inhibits human PLA2, flagging false ATG4B inhibitors | inhibition, % at 8.33 µM | AID 588402 | shares compounds with ATG4B inh | purified PLA2, NBD-C6-HPC fluorescence, 45 min | 1,600 tested, 66% active; in the data active = inhibition above about 50%
Target sequence (P04054 whole entry, looked up): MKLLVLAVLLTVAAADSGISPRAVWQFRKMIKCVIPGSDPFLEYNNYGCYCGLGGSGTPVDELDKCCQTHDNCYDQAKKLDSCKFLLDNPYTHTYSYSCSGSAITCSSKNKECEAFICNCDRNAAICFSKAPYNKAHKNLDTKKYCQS
Rpn11 inh conf = confirmation of human proteasome Rpn11 inhibitors. shares compounds with Rpn11 inh. purified human 26S proteasome, Ub4-pepOG fluorescence polarization; proteasome pretreated with epoxomicin. inhibition, % at 20 µM. 1,900 tested, 29% active. AID 602318
MMP-2 inh = counter-screen for RPN11 inhibitors: inhibition of human MMP-2; shares compounds with Rpn11 inh; recombinant MMP-2, FRET peptide cleavage fluorescence; inhibition, % at 20 µM; 1,900 tested, 4% active;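 also: human MMP-2 activated beforehand with APMA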
Thrombin inh = blocks bovine thrombin, flagging nonselective RPN11 hits. shares compounds with Rpn11 inh. bovine thrombin cleavage of Ub4-pepOG, fluorescence polarization. inhibition, % at 20 µM. 1,900 tested, 13% active;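 active = mean inhibition at least 40% at 20 µM, or signal 3 deviations below plate average, so some actives read negative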;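 also: plate controls were thrombin with DMSO for no effect and buffer wells lacking thrombin for full effect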
Active calls of the source: *; . = no result shown. Most compounds without a hit are left out; they make up all but 2% or so of the library. Rule as the data show it, unless noted: active = inhibition above about 40%; inactive = the rest.

SMILES | Rpn11 inh | TPT1 inh | HNF4A DNA FP | SENP1 FRET inh | CSN inh | ATG4B inh | PLA2 counter | others
O=C(CSc1nnc(COc2ccccc2)n1-c1ccccc1)c1cccs1 | -1 | 1 | 3 | 2 | -4 | 54* | 55*
O=C(N/N=C/c1ccco1)c1ccc2nc[nH]c2c1 | 5 | 3 | -2 | 2 | 7 | -10 | .
O=C1NC(=S)S/C1=C\c1cc2ccccc2nc1N1CCCCC1 | 54* | 2 | 13 | 76* | 6 | 65* | 79* | Rpn11 inh conf=74*;MMP-2 inh=11;Thrombin inh=46*
CCOC(=O)CSc1nc(C(C)C)nc2sc(C)c(C)c12 | 6 | -1 | 1 | 1 | -5 | 62* | 59*
CN1CC[C@@H]2C(=O)N3CCc4ccc(-c5ccc6c(c5)OCO6)cc4[C@@H]3C[C@@H]21 | 2 | . | 4 | -25 | 9 | 33 | .
COc1ccc2cc(C[C@@H]3CC[C@@H](CNC(N)=O)O3)ccc2c1 | 0 | . | 3 | 0 | 0 | 38 | .
Cc1nn(Cc2c(F)c(F)c(F)c(F)c2F)c(C)c1NC(=O)c1ccc(COc2cc(Cl)ccc2Cl)cc1 | -2 | 0 | 2 | 1 | 0 | 62* | 20 | ATG4B conf=44*
O=C(Cc1cccc(C(F)(F)F)c1)NCc1ccc(Cl)cc1Cl | 1 | 0 | 1 | 2 | -3 | 15 | .
O=C(CCn1c2c(c3ccccc31)CCCC2)NNC(=O)c1ccc(Cl)c([N+](=O)[O-])c1 | -4 | -1 | -1 | -4 | -1 | 52* | 61*
C#CCOCCOCCOCCNc1nc(N2CCN(C(=O)CCCCCCCCCCNC(=O)[C@H](CCCCN)n3cc(C[C@@H](C)CC)nn3)CC2)nc(N2CCN(C(=O)CCCCCCCCCCNC(=O)[C@H](CCCN=C(N)N)n3cc(C[C@@H](C)CC)nn3)CC2)n1 | 128* | -1 | 213 | -4 | 137* | 88* | 81*
CN1/C(=C\C(=S)NC(=O)c2ccccc2Cl)C(C)(C)c2ccccc21 | 86* | 14 | 68* | -26 | 22 | 49* | 40 | Rpn11 inh conf=11;MMP-2 inh=42*;Thrombin inh=-6
O=C(Cn1ncc2c3ccccc3n(Cc3ccccc3F)c2c1=O)NCC1CCCO1 (stereo not given) | -1 | -1 | -2 | -2 | 1 | -6 | .
O=C(COC(=O)c1c(F)cccc1Cl)NC(=O)Nc1ccc2c(c1)OCCO2 | 1 | . | 0 | 4 | -5 | 1 | .
COC(=O)c1cc2ccc(OC)cc2c2cc(OC)c(OC)cc12 | 2 | . | -1 | 1 | -1 | -5 | .
C=C1[C@@H](O)[C@H](CC(C)C)N(Cc2ccccc2Br)S1(=O)=O | 7 | . | -1 | 2 | -4 | 8 | .
CS(=O)(=O)C1=NSC2=NC(=O)/C(=C\c3ccc(OC(=O)c4ccco4)cc3)C(=N)N21 | . | 4 | . | . | . | . | .
COc1cc(OC)cc(-c2nnc(Nc3nc4c(F)cccc4s3)o2)c1 | 114* | -6 | 12 | -48 | 12 | 57* | 11 | ATG4B conf=51*;Rpn11 inh conf=76*;MMP-2 inh=32;Thrombin inh=-8
CC1=NN(c2ccccc2)C(=O)/C1=C/c1c(O)n(-c2ccc(F)c(Cl)c2)[nH]c1=O | . | -1 | . | . | . | 55* | 64*
N#CC1=C(N)Oc2cc(N)ccc2C1c1cccc(F)c1 (stereo not given) | 16 | -2 | 13 | -28 | 4 | -3 | .
O=[N+]([O-])c1ccc(N/N=C/c2cccc(O)c2O)c(S(=O)(=O)N2CCOCC2)c1 | -8 | -1 | -1 | -55 | -7 | -4 | .
O=C(Nc1ccc(Cl)cc1)Nc1ccccc1CC[N+](=O)[O-] | 4 | -5 | -2 | -5 | -17 | 65* | 71*
O=C(N/N=C/c1ccc(-c2ccc(S(=O)(=O)Nc3ncccn3)cc2)o1)c1cc2ccccc2cc1O | 50* | -1 | -8 | -12 | 32 | 75* | 16 | ATG4B conf=38;Rpn11 inh conf=51*;MMP-2 inh=-19;Thrombin inh=35
O=C(CN(c1cccc(C(F)(F)F)c1)S(=O)(=O)c1ccc(Cl)c([N+](=O)[O-])c1)NCc1ccccc1Cl | 2 | 1 | 2 | 2 | 3 | 54* | 53*
Clc1ccc(N(CC2CO2)CC2CO2)cc1 (stereo not given) | -3 | . | -1 | 3 | -4 | -4 | .
Cc1csc(NC(=O)c2ccccc2[N+](=O)[O-])n1 | -2 | -2 | 0 | -1 | -2 | -3 | .
SMILES | Rpn11 inh | TPT1 inh | HNF4A DNA FP | SENP1 FRET inh | CSN inh | ATG4B inh | PLA2 counter | others
Cc1cc(C)c2sc(N(CCCN(C)C)C(=O)c3ccc(S(=O)(=O)N(C)Cc4ccccc4)cc3)nc2c1 | 7 | -2 | -2 | -1 | 4 | 42* | 49
O=C(CCSCc1cccc(Cl)c1)NCCc1ccc(Cl)cc1 | 0 | 1 | -1 | 1 | -6 | 44* | 16
Cc1cccc(NC(=O)CN(C)C(=O)/C=C/c2ccccc2)c1C | -2 | . | -1 | 1 | -1 | 4 | .
COc1ccc(Cl)cc1-n1c(=S)sc2c(=O)[nH]c(SCC(=O)NCCC(C)C)nc21 | 3 | . | -1 | 1 | -2 | 41* | 41 | ATG4B conf=73*
CCN(CC)c1ccc(N2C(=O)CSC2=S)cc1 | 51* | -5 | 3 | 7 | -6 | 66* | 63* | Rpn11 inh conf=-3;MMP-2 inh=61*;Thrombin inh=-22
CC(C(=O)Nc1ccc(C(=O)O)c(O)c1)N1C(=O)/C(=C\c2ccco2)SC1=S (stereo not given) | 74* | 15 | -14 | 2 | 53* | 48* | 12 | ATG4B conf=62*;Rpn11 inh conf=45*;MMP-2 inh=34;Thrombin inh=-6
CCN1/C(=C2/OC(=S)N(C)C2=O)Sc2ccccc21 | 11 | . | 2 | -29 | 5 | 6 | .
CC(C)Oc1cc(F)ccc1-c1cc(C(=O)NCc2ccccc2)[nH]n1 | -5 | . | 1 | 1 | -5 | . | .
Cc1ccc(-n2c(SCc3ccc([N+](=O)[O-])cc3)nc3ccccc3c2=O)cc1 | -3 | -1 | 2 | 1 | 2 | 41* | 20
CC/C=C\C/C=C\C/C=C\CCCCCCCC(=O)O | -5 | -1 | -21 | -6 | 34 | 46* | 27 | ATG4B conf=63*

Screening data: PubChem, several laboratories
